In ChEMBL document CHEMBL1139923, “Biological evaluation of de-O-sulfonated analogs of salacinol, the role of sulfate anion in the side chain on the alpha-glucosidase inhibitory activity” (Bioorg Med Chem, 2007):
Calls of active or inactive are those of the source. The calls are words filed in the database; no cut-off is given here.

Experiments:
[1] = Inhibition of rat intestinal sucrase
How it was run: (§1)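 Sucrose (74 mM in the substrate solution, 0.1 M maleate buffer) was the substrate for intestinal α-glucosidase. Test compound was added from a DMSO stock diluted in buffer (2.5% DMSO final) along with enzyme. The mixture ran 30 min at 37 °C and was halted by boiling for 2 min. Released glucose was quantified by the glucose-oxidase method.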

[2] = Inhibition of rat intestinal maltase
How it was run: (§2)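 Intestinal α-glucosidase from the in vitro assay with maltose as substrate, 74 mM in the substrate solution. Compound was dissolved in DMSO and diluted in 0.1 M maleate buffer, giving 2.5% DMSO final. Substrate, compound and enzyme solutions were incubated at 37 °C for 30 min, stopped by 2 min in boiling water, and glucose was measured by glucose-oxidase.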

Rattus norvegicus [3] = species on record: Rattus norvegicus; test: Inhibition of rat intestinal maltase at 400 ug/ml; how it was run: as §2
Rattus norvegicus [4] = species on record: Rattus norvegicus; test: Inhibition of rat intestinal sucrase at 400 ug/ml; how it was run: as §1
Rattus norvegicus [5] = species on record: Rattus norvegicus; test: Inhibition of rat intestinal maltase at 1092 uM; how it was run: as §2

IC50 [1] [µM]	IC50 [2] [µM]	inhibition (Rattus norvegicus [3]) [%]	inhibition (Rattus norvegicus [4]) [%]	Activity (Rattus norvegicus [5])	Structure (SMILES)
3.5	14	–	–	–	OC[C@@H]1[C@@H](O)[C@H](O)C[S@@+]1C[C@@H](O)[C@@H](O)CO [listing 2 of 2 here]
> 1090	> 1090	–	48	inactive	OC[C@H](O)[C@H](O)C[S@@+]1C[C@H](O)[C@@H](O)[C@@H]1CO

The remaining lines, values behind:

Structure (SMILES)	IC50 [1] [µM]	IC50 [2] [µM]	inhibition (Rattus norvegicus [3]) [%]	inhibition (Rattus norvegicus [4]) [%]	Activity (Rattus norvegicus [5])
OC[C@@H]1[C@@H](O)[C@H](O)C[S@@+]1C[C@@H](O)[C@@H](O)CO [listing 1 of 2 here]	3.7	15.6	–	–	–
O=S(=O)([O-])O[C@@H](CO)[C@H](O)C[S@@+]1C[C@H](O)[C@@H](O)[C@@H]1CO	> 1200	> 1200	18	21	–
O=S(=O)([O-])O[C@@H](CO)[C@H](O)C[S@+]1C[C@@H](O)[C@H](O)[C@H]1CO [SALACINOL]	2.5	9.6	–	–	–
